Structures are written as SMILES.

These results are taken from ChEMBL document CHEMBL3259807, “Structure-activity relationships of pyrazole derivatives as potential therapeutics for immune thrombocytopenias” (Bioorg Med Chem, 2014).

For series [1], the system named is PBMC. Description: Inhibition of human PBMC-induced phagocytosis of antibody-opsonized RBC at 5 uM incubated for 1 hr prior to RBC addition measured after 2 hrs by phase-contrast microscopy. Format: functional. In a few lines: (§1)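 Ficoll-isolated human PBMC cultured overnight (10% FBS, 37 °C, 5% CO2). 7×10^5 cells adhered 1 h on chamber slides, then non-adherent cells removed. Compound or IVIg was added for 1 h, media aspirated, and anti-D-opsonized human R2R2 RBCs added for 2 h. Slides were methanol-fixed and read by phase-contrast, counting ≥100 monocytes for the phagocytosis index. Results are normalized to vehicle (100% phagocytosis). Screen at 5 µM; titration 0.5–100 µM.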

Series [2] in a line: Basic dissociation constant, pKa of the compound at 10 mM. Format: physicochemical.
Series [3] is described as follows: Distribution coefficient, log D of the compound at 10 mM at pH 7.4 by pH-metric method. Format: physicochemical. The note with it: octanol/water.
Series [4] deals with PBMC. Description: Induction of apoptosis in human PBMC assessed as apoptotic index at 10 uM after 1 hr by Annexin V/propidium iodide staining-based FACS analysis relative to IVIg. To be noted: in the assay text read “relative to vehicle” for “relative to IVIg”. It is filed as cell-based. In a few lines:
(§2)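 Ficoll-isolated human PBMC cultured overnight in 10% FBS medium, 37 °C, 5% CO2. After 1 h adherence, non-adherent cells removed, and the rest were exposed to compound at 10 and 100 µM for 1 h. Cells were then scraped and stained with Annexin V-APC plus PI (1 µg/mL) for flow cytometry. AI = fold increase in % apoptotic cells (Annexin V+ and Annexin V+/PI+) over vehicle.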

The subject of series [5] is PBMC. Description: Induction of apoptosis in human PBMC assessed as apoptotic index at 100 uM after 1 hr by Annexin V/propidium iodide staining-based FACS analysis relative to IVIg. It is filed as cell-based. The note with it: in the assay text read “relative to vehicle” for “relative to IVIg”. Put shortly: as §2
A short description of series [6]: Acidic dissociation constant, pKa of the compound at 10 mM. Format: physicochemical.
Series [7] has as its system PBMC. Description: Inhibition of human PBMC-induced phagocytosis of antibody-opsonized RBC incubated for 1 hr prior to RBC addition measured after 2 hrs by phase-contrast microscopy. Format: functional, cell-based. Put shortly: as §1

One may read the inhibition as the drop in the measured response relative to a control, in per cent. A low value points to little suppression. The pKa is the negative logarithm of the acid dissociation constant. Read a high pKa as a weaker acid or stronger base. By logD is commonly meant the decadic logarithm of the distribution of all forms, ionised or not, between an organic phase and buffer at a given pH. The low end stands for a more hydrophilic compound, the high end for a more lipophilic compound. On to `Cc1cc(CCc2cc(C)nn2-c2ccccc2)n(-c2ccccc2)n1`, for which the inhibition at 5 µM in the series with PBMC [1] was 14%. Moreover, the pKa at 10000 µM in series [2] amounted to 2.5. This compound also gave a logD at 10000 µM in series [3] of 1.3. For the same compound, the Ratio in the series with PBMC [4] is reported as 1; in the series on PBMC [5] it was 0.9.

Compound `Cc1nn(-c2ccccc2)c(SSc2c(C(=O)c3ccccc3)c(C)nn2-c2ccccc2)c1C(=O)c1ccccc1` had an inhibition at 5 µM with PBMC [1] of 32%. For the same compound, the pKa at 10000 µM in series [2] was determined as 3.2. In series [3], this compound registered a logD at 10000 µM of 8. The Ratio came out at 0.8 with PBMC [4] and 1 with PBMC [5].

Compound `Cc1cc(SSc2cc(C)nn2-c2ccccc2)n(-c2ccccc2)n1` showed an inhibition at 5 µM in the series on PBMC [1] of 45%. The compound also had a pKa at 10000 µM in series [2] of 4.8. The compound also showed a logD at 10000 µM in series [3] of 3.2. Moreover, the Ratio is on record as 1 with PBMC [4] and 5.4 in the series with PBMC [5].

Turning to `Cc1cc(COc2cc(C)nn2-c2ccc([N+](=O)[O-])cc2)n(-c2ccccc2)n1`, the inhibition at 5 µM in the series with PBMC [1] worked out at 16%. In addition, in series [2], the pKa at 10000 µM was found to be 2. Also, the logD at 10000 µM in series [3] is 3.7. The Ratio with PBMC [4] and in the series on PBMC [5] was 0.8 throughout.

On to `Cc1cc(OCc2cc(C)nn2-c2ccccc2)n(CCN)n1`, for which, in the series on PBMC [1], the inhibition at 5 µM came to 33%. For the same compound, the pKa at 10000 µM in series [2] turned out to be 2.5. Further, the logD at 10000 µM in series [3] was found to be 5. Besides, the Ratio is 1.1 in the series on PBMC [4] and 1 in the series on PBMC [5].

The compound `Cc1cc(OCC2CCCN2Cc2ccccc2)n(-c2ccccc2)n1` (stereo unspecified) showed an inhibition at 5 µM in the series with PBMC [1] of 15%. This compound also showed a pKa at 10000 µM in series [2] of 2.4. The same compound had a logD at 10000 µM in series [3] of 4.5. The Ratio was 1.1 with PBMC [4] and 0.9 in the series on PBMC [5].

Compound `Cc1cc(CNCc2cc(C)nn2-c2ccccc2)n(-c2ccccc2)n1` registered an inhibition at 5 µM in the series with PBMC [1] of 20%. For the same compound, in series [2], the pKa at 10000 µM amounted to 2.2. Besides, in series [3], the logD at 10000 µM is 5. Besides, the values for the Ratio in the series with PBMC [4] and with PBMC [5] were 1.1 and 0.9, respectively.

`Cc1cc(OCc2cc(C)nn2-c2ccccc2)n(CC2CCCCC2)n1`: 5 µM produced 45% inhibition in the series on PBMC [1]. This compound also registered a pKa at 10000 µM in series [2] of 3.6. In series [3], this compound showed a logD at 10000 µM of 4.3. In addition, the Ratio stood at 1 in the series on PBMC [4] and 1.1 with PBMC [5].

For `Cc1cc(COc2cc(C)nn2-c2ccccc2)n(Cc2ccccc2)n1`, the inhibition at 5 µM with PBMC [1] was 0%. In series [2], this compound gave a pKa at 10000 µM of 2.1. For the same compound, the logD at 10000 µM in series [3] was determined as 5.3. Further, the Ratio came out at 1.1 in the series with PBMC [4] and 1 in the series with PBMC [5].

A word on the IC50: it is the concentration at which inhibition is half-maximal. The low end stands for higher potency, the high end for lower potency. As to `Cc1cc(O)n(Cc2cc(C)nn2-c2ccccc2)n1`, in the series on PBMC [1], the inhibition at 5 µM was 58%. Also, the figures for the pKa at 10000 µM in series [6] and in series [2] were 8.4 and 2.3, respectively. Also, the pH-dependent lipophilicity (logD) at 10000 µM in series [3] was determined as 4.3. The Ratio in the series on PBMC [4] was 1.2; with PBMC [5], 1.3. The compound further yielded an IC50 with PBMC [7] of 14 µM.

As for `Cc1nn(-c2ccccc2)c(S)c1C(=O)c1ccccc1`, the inhibition at 5 µM in the series with PBMC [1] stood at 0%. The results for the pKa at 10000 µM in series [6] and in series [2] were 10.3 and 2.9, respectively. Further, in series [3], the logD at 10000 µM was -0.3. For the same compound, the Ratio with PBMC [4] stood at 2; with PBMC [5], 1.6.

Consider `Cc1cc(OCc2cc(C)nn2-c2ccccc2)n(CC(=O)O)n1`, for which, in the series on PBMC [1], at 5 µM the inhibition was 10%. In addition, the results for the pKa at 10000 µM in series [6] and in series [2] were 3.4 and 7.3, respectively. This compound also returned a logD at 10000 µM in series [3] of 1.2. The Ratio in the series with PBMC [4] is given as 1.1; in the series with PBMC [5], 1.2.

Compound `Cc1cc(OCCOc2cc(C)nn2-c2ccccc2)n(-c2ccccc2)n1` showed an inhibition at 5 µM with PBMC [1] of 4%. In series [2], the pKa at 10000 µM was determined as 2.2. In addition, in series [3], the logD at 10000 µM is -1.6. In addition, the Ratio in the series on PBMC [4] and in the series with PBMC [5] was 1 throughout.

In the series on PBMC [1], `Cc1cc(COc2cc(C)nn2C2CCCC2)n(-c2ccccc2)n1` returned an inhibition at 5 µM of 17%. This compound had a pKa at 10000 µM in series [2] of 2.7. This compound also showed a logD at 10000 µM in series [3] of 1.7. Further, the Ratio with PBMC [4] is reported as 0.9; with PBMC [5], 1.2.

`Cc1cc(OCc2cc(C)nn2-c2ccccc2)[nH]n1`: in the series on PBMC [1], the inhibition at 5 µM worked out at 6%. Besides, the pKa at 10000 µM in series [6] is 12.5; in series [2] it was 2.4. Moreover, in series [3], the logD at 10000 µM amounted to 2.9. In addition, the Ratio in the series with PBMC [4] and with PBMC [5] was 1 in each case.

As to `Cc1nn(-c2ccccc2)c(S)c1C(=O)c1ccno1`, in the series on PBMC [7], it took 250 µM to reach half-maximal inhibition (IC50).

`Cc1cc(COc2cc(C)nn2-c2ccccc2)n(-c2ccccc2)n1` displayed an inhibition at 5 µM with PBMC [1] of 16%. Also, the pKa at 10000 µM in series [2] is 2.7. The logD at 10000 µM in series [3] was found to be 2.2. In addition, the Ratio stood at 1.1 in the series with PBMC [4] and 0.9 in the series on PBMC [5].

On to `Cc1cc(Oc2c(N)c(C)nn2-c2ccccc2)n(-c2ccccc2)n1`, for which testing at 5 µM with PBMC [1] gave an inhibition of 2%. This compound had a pKa at 10000 µM in series [2] of 3.4. In series [3], this compound had a logD at 10000 µM of 4. For the same compound, the values for the Ratio with PBMC [4] and in the series with PBMC [5] were 1.2 and 1, respectively.
